Results published in ChEMBL document CHEMBL4130499, “Serendipitous discovery of potent human head and neck squamous cell carcinoma anti-cancer molecules: A fortunate failure of a rational molecular design” (Eur J Med Chem, 2017).
pIC50: −log10 of the molar value. Active and inactive are the calls of the source. No cut-off for these calls is given here.

Legend:
184B5 = assay: Cytotoxicity in human 184B5 cells assessed as reduction in cell viability incubated for 24 hrs by MTT assay; type: cell-based; settings: 184B5, 24 h
Procedure, shortened: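 184B5 immortalized non-cancer breast epithelial cells; cytotoxicity over 24 h drug exposure, evaluated alongside the HNSCC lines; IC50 in nM taken as mean of three independent triplicate experiments ± standard error.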

[1] = molecular target: T1, Histone deacetylase (Homo sapiens) (UniProt Q13547+O15379+Q9UBN7+Q92769+Q9UQL6+Q8WUI4+Q9BY41+Q96DB2+P56524+Q9UKV0+Q969S8); assay: Inhibition of HDAC in human HeLa nuclear extracts at 500 uM incubated for 60 mins using fluorometric substrate by fluorometric assay; type: protein assay
Procedure, shortened: (§1)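 HeLa nuclear extract incubated with compound, assay buffer and acetyl-lysine fluorogenic HDAC substrate for 60 min at 37 °C. Lysine developer then added for a further 30 min at 37 °C. Fluorescence read at ex 370/em 450 nm. Water served as positive control and 20 µM TSA as inhibitor control.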

[2] = Selectivity index, ratio of IC50 for cytotoxicity in human […] cells; type: toxicity, cell-based; settings: HN13 cells and 184B5 cells, read-out: Ratio IC50
[3] = molecular target: T1, Histone deacetylase (Homo sapiens); assay: Inhibition of HDAC in human HN13 cells assessed as increase in histone H3 acetylation at 1 nM incubated for 24 hrs by Western blot
WSU-HN13 [4] = assay: Induction of PTEN protein expression in human HN13 cells incubated for 24 hrs by Western blot; type: functional, cell-based
Procedure, shortened: (§2)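 HN13 cells treated 24 h with 1.0 or 10.0 nM compound versus vehicle controls. Lysed in Tris pH 7.5/SDS/β-mercaptoethanol with protease inhibitors at 4 °C, protein quantified by BCA. 30 μg loaded for SDS-PAGE, transferred to PVDF, blocked 1 h in 5% milk, probed for PTEN (and pS6) with GAPDH loading control. HRP chemiluminescent detection.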

[5] = molecular target: T1, Histone deacetylase (Homo sapiens); assay: Ratio of inhibition of HDAC in human HN13 cells assessed as increase in histone H3 acetylation to IC50 for inhibition of HDAC in human HeLa nuclear extracts
[6] = Cytotoxicity in human HN12 cells assessed as reduction in cell viability incubated for 24 hrs by MTT assay; type: functional, cell-based; settings: HN12, 24 h
Procedure, shortened: (§3)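 HNSCC lines (HN6, HN12, HN13) grown in DMEM with 10% fetal calf serum at 37 °C, 5% CO2, to 70–80% confluence. Seeded, after 24 h exposed to rising compound concentrations for a further 24 h. MTT (5 mg/mL in PBS) added, formazan dissolved in DMSO, absorbance read at 590 nm. IC50 in nM, mean of three independent triplicate experiments ± standard error.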

WSU-HN13 [7] = assay: Induction of PTEN protein expression in human HN13 cells assessed as reduction in PI3K/Akt/mTOR signalling by measuring reduction in pS6 protein expression incubated for 24 hrs by Western blot; type: functional, cell-based; procedure, shortened: as §2
WSU-HN13 [8] = assay: Cytotoxicity in human HN13 cells assessed as reduction in cell viability incubated for 24 hrs by MTT assay; type: functional, cell-based; settings: WSU-HN13, 24 h; procedure, shortened: as §3
[9] = Cytotoxicity in human HN6 cells assessed as reduction in cell viability incubated for 24 hrs by MTT assay; type: functional, cell-based; settings: HN-6, 24 h; procedure, shortened: as §3
[10] = molecular target: T1, Histone deacetylase (Homo sapiens); assay: Inhibition of HDAC in human HN13 cells assessed as reduction in histone H3 acetylation incubated for 24 hrs by immunofluorescence assay; type: cell-based
Procedure, shortened: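 HN13 on glass coverslips, overnight at 37 °C, then treated 24 h at 1 and 10 nM, TSA as positive control. Fixed in 4% paraformaldehyde, permeabilized with 0.5% Triton X-100, blocked in 3% BSA/PBS. Anti-AcH3 (lys9) primary 2 h, TRITC anti-rabbit 1 h, nuclear counterstain.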

Histone deacetylase = assay: Inhibition of HDAC in human HeLa nuclear extracts incubated for 60 mins using fluorometric substrate by fluorometric assay; type: protein assay; procedure, shortened: as §1

inhibition [1]	inhibition [3]	Ratio [5]	inhibition [10]	IC50 (Histone deacetylase)	SMILES	pIC50 (184B5)	selectivity ratio [2]	Activity (WSU-HN13 [4])	pIC50 [6]	Activity (WSU-HN13 [7])	pIC50 (WSU-HN13 [8])	pIC50 [9]
20%	Active	10	Dose-dependent effect		NC(=O)c1ccc(NS(=O)(=O)c2ccc(-c3ccccc3)cc2)cc1O	5.71	> 200	Dose-dependent effect	8.30	Dose-dependent effect	8.02	8.33
	Active	10	Dose-dependent effect	292000 nM	O=CN/N=C/c1ccc(NS(=O)(=O)c2ccc(-c3ccccc3)cc2)cc1O	5.74	> 186	Dose-dependent effect	8.30	Dose-dependent effect	8.01	8.31
